The format of series [1] is in vivo. To be noted: rat; for CSF AUC0–7 / CSF Cmax / Brain AUC0–7 / Brain Cmax: after BIA 10–2474 (1) 10 mg/kg p.o.; for Plasma AUC0–7: after BIA 10–2474 (1) 10 mg/kg p.o. in 0.5% methylcellulose; for Brain AUC0–7 / Brain Cmax: not corrected for binding to tissues. Summed up:
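Rats were dosed orally at 10 mg/kg in 0.5% methylcellulose. The parent compound and its metabolites were quantified in plasma, brain and CSF. Cmax and AUC0–7 were derived for each analyte.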

The test system of series [2] is ALDHs. Description: ABPP reactivity with ALDHs in human cells. The class given is cell-based. To be noted: N-methyl compounds.
For series [3], the target named is T1, ALDH2 (Homo sapiens, UniProt P05091).
T1 sequence (P05091 18-517): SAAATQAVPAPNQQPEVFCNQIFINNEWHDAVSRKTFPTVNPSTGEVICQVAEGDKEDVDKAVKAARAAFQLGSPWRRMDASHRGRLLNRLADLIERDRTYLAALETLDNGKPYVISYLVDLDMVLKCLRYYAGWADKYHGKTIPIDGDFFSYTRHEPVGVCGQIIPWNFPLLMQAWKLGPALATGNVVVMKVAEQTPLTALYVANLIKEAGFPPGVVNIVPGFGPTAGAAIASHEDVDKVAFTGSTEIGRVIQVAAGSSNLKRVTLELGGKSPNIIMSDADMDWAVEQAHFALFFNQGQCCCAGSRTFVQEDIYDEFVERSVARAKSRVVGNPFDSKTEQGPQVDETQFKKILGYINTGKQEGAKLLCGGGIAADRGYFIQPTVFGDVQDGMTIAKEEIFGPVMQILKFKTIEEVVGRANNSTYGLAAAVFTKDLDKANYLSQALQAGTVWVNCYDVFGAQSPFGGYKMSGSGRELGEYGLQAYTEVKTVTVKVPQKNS
As to the kind of experiment: LC-MS characterisation of the adduct with ALDH2 from treated HEK293T cells. The conditions noted are these: HEK293T cells expressing FLAG-tagged WT-ALDH2, 10 µM, 1 h; LC-MS-based proteomics. The series is classed as cell-based.

Series [4] has as its system ~50–55 kDa protein. Description: Gel-based CC-ABPP in CCF-STTG1 human astrocytoma cells. The conditions noted are these: pre-treatment 10 µM, 1 h, then probes 7 and 8. The series is classed as cell-based. Summed up:
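CCF-STTG1 human astrocytoma cells were pretreated in situ with DMSO or the parent test compound (10 μM, 1 h), then given the matching alkyne probe (1 μM, 1 h). Probe-labelled proteins were conjugated by CuAAC to a rhodamine-azide reporter, resolved by SDS-PAGE and detected by in-gel fluorescence scanning.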

Series [5] has as its target ALDH9A1 (Homo sapiens, UniProt P49189). Description: isoTOP-ABPP cysteine reactivity in SW620 cells: ALDH9A1. The class given is cell-based. To be noted: 10 µM, 1 h. An outline of the steps: (§1)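 SW620 cells were treated with test compound (10 μM, 1 h; light) or DMSO (heavy). Cysteine reactivity was then profiled globally by isoTOP-ABPP using an alkynylated iodoacetamide probe (IA-alkyne). Heavy/light ratios for quantified cysteines were averaged across four independent biological replicates.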

In series [6] the target is T1, ALDH2. Description: Quantitative MS-based CC-ABPP and Western blot in CCF-STTG1 cells: ALDH2. The class given is cell-based. To be noted: pre-treatment 10 µM, 1 h, then corresponding probe 7 or 8. An outline of the steps: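 CCF-STTG1 cells were grown in isotopically heavy or light amino-acid media. Cells received DMSO (heavy) or test compound (light; 10 μM, 1 h), followed by the corresponding clickable probe (1 μM, 1 h). Heavy/light protein ratios were averaged from quantified peptides across two independent biological replicates. Streptavidin-enriched fractions, with or without parent pretreatment, were immunoblotted with anti-ALDH2.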

Series [7] concerns the target T2, ALDH5A1 (Homo sapiens, UniProt P51649).
T2 sequence (P51649 48-535): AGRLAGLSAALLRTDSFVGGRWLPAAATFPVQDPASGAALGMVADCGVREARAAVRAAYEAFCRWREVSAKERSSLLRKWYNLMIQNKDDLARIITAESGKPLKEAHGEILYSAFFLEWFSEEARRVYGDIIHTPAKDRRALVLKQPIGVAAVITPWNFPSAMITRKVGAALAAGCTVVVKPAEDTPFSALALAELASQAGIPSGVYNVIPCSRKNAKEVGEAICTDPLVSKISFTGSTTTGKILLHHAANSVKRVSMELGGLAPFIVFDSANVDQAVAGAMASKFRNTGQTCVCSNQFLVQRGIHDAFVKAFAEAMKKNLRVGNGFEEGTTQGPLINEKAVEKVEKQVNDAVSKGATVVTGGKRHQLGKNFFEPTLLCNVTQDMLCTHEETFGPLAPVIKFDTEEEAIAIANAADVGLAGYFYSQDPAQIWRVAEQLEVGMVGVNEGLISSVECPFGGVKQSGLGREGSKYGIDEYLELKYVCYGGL
As to the kind of experiment: isoTOP-ABPP cysteine reactivity in SW620 cells: ALDH5A1. The series is classed as cell-based. The conditions noted are these: 10 µM, 1 h, Table S2. Summed up: as §1

Series [8] has as its target T1, ALDH2. Description: isoTOP-ABPP cysteine reactivity in SW620 cells: ALDH2. The class given is cell-based. To be noted: 10 µM, 1 h. An outline of the steps: as §1

Sequence of ALDH9A1 (P49189 whole entry): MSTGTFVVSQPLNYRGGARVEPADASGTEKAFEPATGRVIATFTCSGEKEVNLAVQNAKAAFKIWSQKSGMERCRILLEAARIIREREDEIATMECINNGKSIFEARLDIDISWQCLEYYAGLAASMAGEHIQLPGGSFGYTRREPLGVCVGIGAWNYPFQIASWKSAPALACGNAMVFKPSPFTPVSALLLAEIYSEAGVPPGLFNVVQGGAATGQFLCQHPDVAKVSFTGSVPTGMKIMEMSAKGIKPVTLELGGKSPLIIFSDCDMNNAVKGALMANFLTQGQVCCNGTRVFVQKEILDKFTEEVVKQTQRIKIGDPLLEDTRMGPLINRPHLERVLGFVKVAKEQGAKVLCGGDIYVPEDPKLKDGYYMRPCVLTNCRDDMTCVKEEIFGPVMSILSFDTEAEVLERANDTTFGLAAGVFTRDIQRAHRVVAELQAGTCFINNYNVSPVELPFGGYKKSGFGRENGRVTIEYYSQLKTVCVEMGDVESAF

Take `CN(C(=O)n1cnc(-c2ccc[n+]([O-])c2)c1)C1CCCCC1` [BIA 10–2474 (1)]: in series [1], the “CSF AUC0–7” value is 4000 ng·h/mL, the “CSF Cmax” value was determined as 1300 ng/mL, the “Plasma AUC0–7” value turned out to be 13800 ng·h/mL and the “Brain AUC0–7” value is given as 2480 ng·h/mL. Besides, the “Brain Cmax” value in series [1] stood at 939 ng/mL. Moreover, the “Reaction with ALDHs” value in series [2] is reported as “fail to react”.

As for `O=C(NC1CCCCC1)n1cnc(-c2ccc[n+]([O-])c2)c1` [compound 3], in series [1], the “CSF AUC0–7” value is recorded as 15.6 ng·h/mL, the “CSF Cmax” value is on record as 5.03 ng/mL, the “Plasma AUC0–7” value is reported as 323 ng·h/mL and the “Brain AUC0–7” value came to 11.8 ng·h/mL. Moreover, the “Brain Cmax” value in series [1] amounted to 4.57 ng/mL. Moreover, in series [3], the “Adduct with C319 on ALDH2” value is reported as “S-thiocarbamate adduct”. Besides, the “Blockade of probe labelling of ~50–55 kDa protein” value in series [4] is on record as “blocked”. Besides, the “IA-alkyne reactivity of C288 of ALDH9A1” value in series [5] is on record as “blocked”. For the same molecule, in series [6], the “Blockade of probe enrichment of ALDH2 (Western blotting)” value was “blockade”. For the same molecule, in series [7], the “IA-alkyne reactivity of C340 of ALDH5A1” value was “unchanged”. Besides, in series [8], the “IA-alkyne reactivity of C319 of ALDH2” value was “blocked” and the “IA-alkyne reactivity of other cysteine (C386) of ALDH2” value is “unperturbed”.

Regarding `CN(C(=O)n1cnc(-c2cccnc2)c1)C1CCCCC1` [compound 2], in series [1], the “CSF AUC0–7” value is on record as 113 ng·h/mL, the “CSF Cmax” value was 36.2 ng/mL, the “Plasma AUC0–7” value is given as 306 ng·h/mL and the “Brain AUC0–7” value turned out to be 185 ng·h/mL. In addition, in series [1], the “Brain Cmax” value turned out to be 252 ng/mL.

The values are drawn from publication PMC6383364 (ACS chemical biology, 2019).
